Bioassay records: PubChem BioAssay, several laboratories
Hits are enriched below; roughly 1.8% of the tested compounds scored in any of these assays.
PG9 binder: PG9 antibody binding by small molecule; inhibition, % at 6.7 µM; TR-FRET gp120-PG9 antibody binding; 360,000 compounds, 0.43% hits; AID 624416; in the data active = inhibition above about 8.5%
Rev-erbA mod: Rev-erb alpha (human) modulation; P20393; Rev-erbα–FITC-DNA binding, fluorescence polarization, 90 min; activity, % at 10 µM; 370,000 compounds, 0.79% hits; AID 1259318;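 active = activity above about 14%, limit read from the data; passing the limit was not always enough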
Target sequence (P20393 whole entry, looked up): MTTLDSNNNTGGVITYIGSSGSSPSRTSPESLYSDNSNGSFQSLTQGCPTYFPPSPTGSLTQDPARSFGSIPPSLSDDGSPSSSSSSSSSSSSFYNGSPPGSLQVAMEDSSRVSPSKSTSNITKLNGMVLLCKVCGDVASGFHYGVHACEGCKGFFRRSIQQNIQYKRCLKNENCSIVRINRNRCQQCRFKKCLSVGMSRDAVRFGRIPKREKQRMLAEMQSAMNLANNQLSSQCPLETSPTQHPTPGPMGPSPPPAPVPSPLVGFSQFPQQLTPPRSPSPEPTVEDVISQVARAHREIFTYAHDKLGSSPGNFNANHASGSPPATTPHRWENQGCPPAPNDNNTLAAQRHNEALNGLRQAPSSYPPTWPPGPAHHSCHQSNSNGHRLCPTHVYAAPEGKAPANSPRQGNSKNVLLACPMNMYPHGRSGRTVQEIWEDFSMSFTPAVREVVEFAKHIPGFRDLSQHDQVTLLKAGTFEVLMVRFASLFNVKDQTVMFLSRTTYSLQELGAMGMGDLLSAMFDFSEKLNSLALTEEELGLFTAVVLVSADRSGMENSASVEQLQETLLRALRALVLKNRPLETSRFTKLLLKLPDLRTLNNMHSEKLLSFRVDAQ
Rin1 Abl inh: inhibitors of human Rin1-Abl protein interaction | TR-FRET Rin1/Abl binding, biochemical | inhibition, % at 7.35 µM | 360,000 compounds, 0.4% hits | AID 588664 | P00519+Q13671; in the data active = inhibition above about 5%, passing the limit was not always enough
Tb MetRS inh: Trypanosoma brucei MetRS inhibition; purified T. brucei MetRS, ATP depletion, Kinase-Glo luminescence; 360,000 compounds, 0.4% hits; AID 624268; inhibition, % at 11.9 µM;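 active = inhibition above a per-plate cutoff of the control wells' mean inhibition plus 3 SD, cut at about 5.5% in these data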
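Dosing: 11.9 µM compound single dose, 0.9% DMSO; Assay system: purified T. brucei MetRS enzyme; Measured by: Kinase-Glo luciferase luminescence reporting remaining unconsumed ATP; Schedule: 15 min plus 2 h at 25 °C.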
NR1D1 mod conf: Rev-erb alpha (human) modulation, hit confirmation; shares compounds with Rev-erbA mod; Rev-erb alpha FITC-DNA binding, fluorescence polarization, 90 min; activation, % at 25 µM; 3,000 compounds, 61% hits; AID 1259319;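 active = activation at or above a set limit, or at least 3 SD above the negative control mean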
RORg counter: counter-screen for Rev-erb alpha modulators: RORgamma DNA binding; shares compounds with Rev-erbA mod; purified RORgamma protein-FITC-DNA binding, fluorescence polarization; IC50, µM; 910 compounds, 8% hits; AID 1259320;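 active = Compounds whose fitted half-maximal concentration for disrupting protein-DNA binding is below 10 micromolar; the record names Rev-erb in its text, so the target is in doubt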
Of the large screens only hits and unclear results are named; the others gave an inactive call (follow-up assays come after a bar, where shown).

COCC#Cc1cnc2c(c1)C(=O)N([C@@H](C)CO)C[C@H](C)[C@H](CN(C)C(=O)c1ccc3c(c1)OCO3)O2	none (no result: Rin1 Abl inh, Tb MetRS inh)
CCCC(Oc1ccc(Br)cc1)c1nc2c3cc(OC)c(OC)cc3nc(=S)n2[nH]1 (configuration not stated)	Rev-erbA mod 47 | NR1D1 mod conf 39 | RORg counter inactive
Cc1cc(NC(=O)CSc2nc(-c3cccnc3)ccc2C#N)no1	none
Cc1cccc(N2CCN(S(=O)(=O)c3ccc(Cl)nc3)CC2C)c1 (configuration not stated)	none
CCOCCCNC(=O)c1cc(-c2ccc(Br)s2)nc2ccccc12	Rev-erbA mod 21.5 | NR1D1 mod conf inactive
CCOc1ccccc1NC(=O)CSc1nnc(CCC(=O)Nc2ccccc2F)n1C	none
Cc1cccc(NC(=O)c2ccc3c(Cl)c4c(nc3c2)CCCC4)n1	Rev-erbA mod 24 | NR1D1 mod conf inactive
O=C(c1cc(-c2ccccc2)nc2ccccc12)N1CCOCC1	none
COc1ccc(C2C(=O)c3ccccc3C2=O)cc1	none
COC(=O)c1c(S(N)(=O)=O)c2ccccc2n1C	none
Cc1cnc(C(=O)Nc2c(-c3ccccc3)[nH][nH]c2=O)cn1	none (no result: Rin1 Abl inh)
O=C(CCc1c[nH]c2ccccc12)NCCc1ccc2c(c1)OCCO2	Rev-erbA mod 28.3 | NR1D1 mod conf 32.1 | RORg counter inactive
O=C(Nc1ccc(F)cc1)Nc1ccc(Oc2ncnc3cc(Cl)ccc23)nc1	Rev-erbA mod 51.3 | NR1D1 mod conf inactive
Cc1oc2c(C)c3oc(=O)c4c(c3cc2c1C)CCC4	Rev-erbA mod 46 | NR1D1 mod conf inactive
COc1ccc(Cn2ccc3ccc(-c4ccc5ccn(C(=O)c6ccccc6OC)c5c4)cc32)cc1	Rev-erbA mod 71 (no result: PG9 binder, Rin1 Abl inh, Tb MetRS inh) | NR1D1 mod conf 63 | RORg counter inactive
CCOC(=O)c1c(NC(=O)c2c(Br)cnn2CC)sc(C)c1C	Rev-erbA mod 28 | NR1D1 mod conf inactive
C/C(=N\N(Cc1ccccc1)c1ccccc1)c1ccncc1	Rev-erbA mod 42.8 | NR1D1 mod conf 39.8 | RORg counter inactive
CCOC(=O)c1nn(-c2ccccc2)c(=O)cc1SC1CCCCC1	Rev-erbA mod 28.6 | NR1D1 mod conf 25.7
Cc1ccc2[nH]c3c(c2c1)CCC3=O	none
Cc1ccc2nc(-c3cccnc3SCC(=O)N3c4ccccc4CC3C)[nH]c2c1 (configuration not stated)	Rev-erbA mod 33 | NR1D1 mod conf 20
COCC(=O)N1CCC(Oc2ccc(C(=O)N3C[C@H]4CC[C@H]3C4)cc2)CC1	none
CCCC(=O)N=C1SC2CS(=O)(=O)CC2N1c1ccc(-c2nc3ccc(C)cc3s2)cc1 (configuration not stated)	Rev-erbA mod 38.3 | NR1D1 mod conf inactive
C[C@H]1[C@@H](OC(=O)Nc2ccccc2F)CC[C@@]23CCCN2C(=O)CCC[C@@H]13	none (no result: PG9 binder, Rin1 Abl inh, Tb MetRS inh)
CCCOc1cccc(-c2nnc(NC(=O)c3ccco3)s2)c1	Rev-erbA mod 23.1 | NR1D1 mod conf inactive
CC(=O)Nc1nc(CC(C)C)cc2c1c(=O)oc1ccccc12	Rev-erbA mod 26.9 | NR1D1 mod conf inactive
Cc1nc(-c2ccccc2)nc2[nH]c(-c3ccccc3)cc(=O)c12	Rev-erbA mod 90.1 | NR1D1 mod conf 80.6 | RORg counter inactive
COc1nc(-c2ccccc2)ccc1-c1noc(-c2ccccc2)n1	none
O=C(Nc1ccc(Oc2ccccc2)cc1)c1csc([C@@H]2C[C@H](O)[C@@H](CO)O2)n1	none
CCn1c(=O)cc(SCC(=O)Nc2ccc(Cl)cc2)c2ccccc21	Rev-erbA mod 138 | NR1D1 mod conf 90 | RORg counter inactive
Cn1c(Cc2cccs2)nnc1SCC(=O)Nc1ccc2c(c1)OCO2	none (no result: PG9 binder, Rin1 Abl inh, Tb MetRS inh)
CCOC(=O)C1(C)CCCCCN1C(=O)c1ccc(Cl)nc1 (configuration not stated)	none
CCOc1ncccc1C(=O)OCc1cc(=O)oc2c(C)c(C)ccc12	Rev-erbA mod 34.2 | NR1D1 mod conf inactive
COC(=O)c1c(NC(=O)c2ccc(Br)s2)sc2c1CCC2	Rev-erbA mod 25.5 | NR1D1 mod conf 28.1
Nc1ccc(-c2c3ccc(=O)cc-3oc3cc(O)ccc23)cc1C(=O)O	Rev-erbA mod 187.2 | NR1D1 mod conf 240.4 | RORg counter inactive
Cn1c(=O)c(C(=O)Nc2ccccc2S(N)(=O)=O)c(O)c2ccccc21	none
CC(Oc1ccc(Br)cc1)c1nc2c3ccccc3nc(=S)n2[nH]1 (configuration not stated)	none
Cc1c(CC(=O)NCC(=O)O)c(=O)oc2cc3c(cc12)CCC(C)(C)O3	none
CN(Cc1ccc(Cl)c(Cl)c1)C(c1cc2ccccc2o1)c1nnnn1C(C)(C)C (configuration not stated)	none (no result: Rin1 Abl inh)
CCOC(=O)c1nn(-c2ccc(F)cc2)c(=O)cc1OCC(=O)Nc1ccc(F)c(F)c1	Rev-erbA mod 170 | NR1D1 mod conf 129 | RORg counter inactive
CCOC(=O)c1ccc(N/C=C\C(=O)c2cccc(OC)c2)cc1	Rev-erbA mod 26.6 | NR1D1 mod conf inactive
O=C(NC1CCCN(c2ccc(C(F)(F)F)cn2)C1)c1cc(Cl)ccc1F (configuration not stated)	Rev-erbA mod 19.9 | NR1D1 mod conf inactive
Cc1ccc(C)c2nc(SCC(=O)NCc3cccs3)c(C#N)cc12	none
O=C1N(CCCO)CCC12CCC(c1ccccc1)CC2 (configuration not stated)	none (no result: PG9 binder, Rin1 Abl inh, Tb MetRS inh)
CCCCCCCCN1C(=O)[C@@H](CC(=O)NCCc2ccccc2OC)C[C@@]2(C(=O)OC)C1=C[C@H](C1CCCC1)O[C@@H]2C	none (no result: Rin1 Abl inh, Tb MetRS inh)
CCOc1cc(-c2nc(-c3ccncc3)no2)cc(OCC)c1OCC	Rev-erbA mod 28.2 | NR1D1 mod conf inactive
COc1ccc(-c2cc(-c3ccc(OC)cc3)c(C#N)c(SC)n2)cc1	Rev-erbA mod 108.0 | NR1D1 mod conf 52.4 | RORg counter inactive
CCCCN1C(=O)/C(=C/C=C2\SCCN2C)SC1=S	Rev-erbA mod 126.3 | NR1D1 mod conf 46.8 | RORg counter inactive
O=c1[nH]cnc2c1sc1nc(C(F)F)cc(-c3ccccc3)c12	Rev-erbA mod 31.6 | NR1D1 mod conf 28.1
COc1ccc(C2=NN(C(=O)CSc3ncccn3)C(c3cccc(OC)c3OC)C2)cc1 (configuration not stated)	Rev-erbA mod 38.9 | NR1D1 mod conf 33.0 | RORg counter inactive
Cc1ccc(OCC(=O)NNC(=O)C2CCN(c3nc(C)cc(C)n3)CC2)cc1	Rev-erbA mod 22.8 | NR1D1 mod conf inactive
Cc1nc(C)c(-c2ccc(SCC(=O)Nc3cccc(Cl)c3)nn2)s1	Rev-erbA mod 24.3 | NR1D1 mod conf inactive
O=C(NCc1ccccc1)C(c1cccc2ccccc12)n1c(=O)c(-c2ccccc2)nc2ccccc21 (configuration not stated)	Rev-erbA mod 24.2 (no result: Rin1 Abl inh) | NR1D1 mod conf 46.3 | RORg counter inactive
COc1ccccc1CNC(=O)c1c(O)c2cc(OC)c(OC)cc2[nH]c1=O	Rev-erbA mod 28.5 | NR1D1 mod conf 19.2
